Assay outcomes as filed in PubChem.
Most compounds without a hit are left out; they make up all but 2.5% or so of the library.
GSTO1 inh = GSTO1 inhibition, counter-screen for RBBP9 inhibitors | P78417 | recombinant GSTO1, activity-based probe fluorescence polarization | inhibition, % at 5.96 µM | 300,000 tested, 1.1% active;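 active = inhibition above the campaign mean inhibition plus 3 SD, cut at about 35% in these data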;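 note: 0% = GSTO1-1 with DMSO and 100% = wells lacking GSTO1-1 enzyme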
Fh CTSL1 inh = blocks F. hepatica cathepsin L1 in PFM18AAP counter-screen; inhibition, % at 5.96 µM; recombinant F. hepatica cathepsin L1, Z-Leu-Arg-MCA fluorescence; 300,000 tested, 0.49% active; AID 1906;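 active = inhibition above the mean of all tested compounds plus 3 SD, set per screening campaign, cut at about 17% in these data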;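 note: 0% = plate median of test compound wells and 100% = 1 µM Z-Phe-Ala-diazomethylketone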
PRMT1 FP inh = inhibitors of human PRMT1 | recombinant PRMT1, activity-based probe fluorescence polarization | inhibition, % at 2.79 µM | 370,000 tested, 1.3% active | AID 652257;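 active = inhibition above about 21% made by adding two undisclosed values, limit read from the data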
Target sequence (Q99873 whole entry, looked up): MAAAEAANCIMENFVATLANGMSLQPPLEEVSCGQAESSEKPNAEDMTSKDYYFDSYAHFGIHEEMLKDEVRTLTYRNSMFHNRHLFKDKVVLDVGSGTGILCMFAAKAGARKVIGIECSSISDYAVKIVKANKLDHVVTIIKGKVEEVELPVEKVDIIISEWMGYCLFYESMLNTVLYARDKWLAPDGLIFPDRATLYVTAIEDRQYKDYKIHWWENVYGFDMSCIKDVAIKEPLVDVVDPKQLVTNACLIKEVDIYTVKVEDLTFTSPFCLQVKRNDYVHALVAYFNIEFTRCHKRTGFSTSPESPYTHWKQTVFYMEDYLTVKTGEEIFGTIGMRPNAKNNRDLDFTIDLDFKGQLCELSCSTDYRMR
PAD4 FP inh = PAD4 (human) enzyme inhibition; Q9UM07; recombinant PAD4, RCA probe fluorescence polarization; inhibition, % at 6.36 µM; 330,000 tested, 0.41% active; AID 485272;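 active = percent inhibition above a cutoff equal to the mean of all tested compounds plus 3 SD, cut at about 15% in these data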;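 note: 0% = PAD4 with RCA probe and DMSO and 100% = probe without PAD4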
TDP2 absorb = blocks human TDP2 phosphodiesterase activity; 370,000 tested, 0.34% active; AID 720702; inhibition, % at 12.8 µM; recombinant TDP2, T5PNP hydrolysis, p-nitrophenol absorbance 415 nm;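 active = inhibition above the mean of all tested compounds plus 3 SD, set per campaign, cut at about 25% in these data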;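 note: 0% = DMSO with enzyme and 100% = buffer with substrate but no TDP2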
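Read-out basis: percent inhibition. System: recombinant human TDP2. Buffer or medium: Mg2+-containing Tris-HCl buffer, pH 7.5. Repeats: single replicate. Timing: reaction 2 h, 37 °C. Benchmarks: high control without enzyme, low control DMSO plus TDP2. Probe or stimulus: 5 mM T5PNP. Doses: 12.8 µM only. Measured by: epi absorbance of p-nitrophenol freed from T5PNP by hydrolysis.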
An asterisk follows results filed as active; . = no result given.

SMILES	GSTO1 inh	Fh CTSL1 inh	PRMT1 FP inh	PAD4 FP inh	TDP2 absorb
CCOC(=O)/C=C(\C)Sc1cc(O)c2ccccc2c1O	.	.	84*	.	59*
O=C(CCc1ccccc1)N[C@H]1[C@H](OC(=O)c2ccco2)CCC[C@]12C(=O)N(Cc1ccccc1)c1ccccc12	.	.	2	.	-2
CCOC(=O)Cn1cc(CN2CCS(=O)(=O)N(Cc3ccccc3)C(C(=O)OC)C2)nn1 (stereo unspecified)	.	.	-1	.	-1
O=C(c1cccc(I)c1)N1CCC(Oc2cccnc2)CC1	.	.	-4	.	-2
C=C(C)C#CCNCc1ccccc1	.	.	-2	.	8
CCc1nnc(NC(=O)CN2C(=O)/C(=C/c3cc(OC)c(OC)c(OC)c3)SC2=S)s1	3	0	21*	-11	3
O=C(COC(=O)c1ccc([N+](=O)[O-])s1)Nc1cccc(S(=O)(=O)NC2=NCCCCC2)c1	27	70*	7	-13	23
CC(C)(C)OC(=O)N1CCC(N[C@@H](Cc2ccccc2)C(=O)NCCc2c[nH]c3ccccc23)(C(=O)NC2CCCCC2)CC1	.	.	-2	.	-13
Cc1ccc(S(=O)(=O)Nc2cc(C(C(=O)OC(C)C)C(=O)C(F)(F)F)c(O)c3ccccc23)c(C)c1 (stereo unspecified)	44*	5	25*	8	10
Cc1cccc(-c2cccc3c4c([nH]c23)[C@@H]2C[C@H]3[C@@H](CN2CC4)[C@H](C)ON3C)c1	.	.	-3	.	3
O=C(COC(=O)c1ccc2c(c1[N+](=O)[O-])C(=O)c1ccccc1C2=O)NC1CC1	35	21*	2	-18	10
CCOC(=O)c1sc2nc(N3CCOCC3)c3c(c2c1N)CCCC3	1	2	3	4	3
Oc1cccc(/C=N/Nc2cc(N3CCOCC3)nc(N3CCOCC3)n2)c1	2	3	2	-5	-2
CCCN(CCC)CCNC(=O)C(NS(=O)(=O)c1ccc2c(c1)CCC(=O)N2)c1ccccc1 (stereo unspecified)	6	31*	.	2	.
O=S(=O)(CC1NCc2ccccc21)NCc1ccc(F)cc1 (stereo unspecified)	.	.	2	.	-1
CCOc1ccc(N2C(=O)CC(N3CCN(c4ccc(F)cc4)CC3)C2=O)cc1 (stereo unspecified)	8	6	14	-1	-21
Oc1ccc(/C=N/Nc2cc(N3CCOCC3)nc(N3CCOCC3)n2)cc1O	54*	0	2	-1	7
Oc1ccc(/C=N/NC(=S)N2CCOCC2)cc1	8	17*	8	0	0
CC1(C)CC(=O)C2=C(C1)OC1=C(C(=O)CC(C)(C)C1)C2c1ccc(O)c([N+](=O)[O-])c1	8	18*	3	1	2
C[C@@H]1CC(=O)NN=C1c1ccc(NN=C(C#N)C#N)cc1	.	.	6	.	1
O=C(O)c1ccc(OCc2ccc(C(=O)O)o2)cc1	11	-1	-2	-1	16
Cc1ccc(C(=O)N/N=C/c2cc(Br)ccc2O)cn1	3	19*	-5	-6	-6
CCN(CC)C(=O)c1ccc(Oc2ccc([N+](=O)[O-])cc2Cl)cc1	-2	-2	3	-2	13
Cc1ccccc1NC(=O)N(C)[C@H]1C[C@H]2c3[nH]c4c(-c5ccc6c(c5)OCO6)cccc4c3CCN2C[C@H]1[C@H](C)O	.	.	1	.	3
O=S1(=O)c2c(cccc2N2CCSCC2)Oc2ccccc2CN1Cc1cn(Cc2ccccc2C(F)(F)F)nn1	.	.	-2	.	-7
SMILES	GSTO1 inh	Fh CTSL1 inh	PRMT1 FP inh	PAD4 FP inh	TDP2 absorb
COc1ccc(S(=O)(=O)Nc2ccccc2C(=O)OC2CCCN(C)C2)cc1OC (stereo unspecified)	-5	27*	-2	1	-4
Cc1ccc(NC(=S)NNC(=S)Nc2cccc(C(F)(F)F)c2)cc1	38*	0	12	1	-12
C[C@@H]1CCN(C2CC2)S(=O)(=O)c2ccc(N3CCC[C@@H]3CO)cc2O1	.	.	-1	.	0
Cc1nnc(NN)n(N)c1=O	37*	-3	2	2	-9
CCOC(=O)c1c(C2CC2)csc1NC(=O)COC(=O)CCS(=O)(=O)c1ccc(C)cc1	37*	-46	3	0	-1
COc1ccc(Cc2nnc(SCC(=O)N3CCCCC3)o2)cc1	2	17*	6	-7	4
Cc1nn(CC(=O)NC2C(=O)N3C(C(=O)O)=C(CSc4nnnn4C)CSC23)cc1Br (stereo unspecified)	2	5	22*	-8	-1
Brc1ccc(-c2csc(N3CCNCC3)n2)cc1	.	.	-6	.	-8
